Reference: ChEMBL document CHEMBL1781919, “Synthesis and anticonvulsant properties of 1-(amino-N-arylmethanethio)-3-(1-substituted benzyl-2, 3-dioxoindolin-5-yl) urea derivatives” (Eur J Med Chem, 2011)
Calls of active or inactive are those of the source. No cut-off for these calls is given here.

Assays:
Mus musculus [1] = assay: Neurotoxicity in mouse assessed as electrically-induced clonic seizures at 100 mg/kg, ip after 0.25 hrs by rotarod test; format: toxicity, organism-based; set-up: dose 100 mg/kg, route intraperitoneal; details: in vivo
Outline: (§1)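 Rotorod toxicity in mice given 100 mg/kg i.p., four per time point, alongside the 6 Hz test. The endpoint is inability to maintain balance on the rotorod. Score is N/F, the number of animals showing toxicity over the number tested.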

Mus musculus [2] = assay: Anticonvulsant activity in mouse assessed as protection against maximal electroshock-induced seizures at 30 mg/kg, ip after 4 hrs; format: functional, organism-based; set-up: dose 30 mg/kg
Outline: (§2)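 Mouse Test 1: i.p. dosing at 0.01 mL/g. Sets of one, three and one animals receive 30, 100 and 300 mg/kg respectively, each tested at 0.5 h and 4.0 h. Score is N/F, the number of animals protected over the number tested. Screening performed by NINDS following the ADD program protocol.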

Mus musculus [3] = assay: Neurotoxicity in mouse assessed as minimum motor impairment at 300 mg/kg, ip after 0.5 hrs by rotarod test; format: toxicity, organism-based; set-up: dose 300 mg/kg, route intraperitoneal; details: in vivo
Outline: (§3)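 Rotorod test for minimal motor impairment in mice given 30, 100 or 300 mg/kg i.p. at 0.01 mL/g, using sets of one, three and one animals, at 0.5 h and 4.0 h. Animals are observed at each dose and time. Score is N/F, the number showing toxicity over the number tested.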

Mus musculus [4] = assay: Neurotoxicity in mouse assessed as minimum motor impairment at 100 mg/kg, ip after 0.5 hrs by rotarod test; format: toxicity, organism-based; set-up: dose 100 mg/kg, route intraperitoneal; details: in vivo; outline: as §3
Mus musculus [5] = assay: Anticonvulsant activity in mouse assessed as protection against subcutaneous pentylenetetrazole-induced seizures at 100 mg/kg, ip after 0.5 hrs; format: functional, organism-based; set-up: dose 100 mg/kg
Mus musculus [6] = assay: Neurotoxicity in mouse assessed as minimum motor impairment at 30 mg/kg, ip after 0.5 hrs by rotarod test; format: toxicity, organism-based; set-up: dose 30 mg/kg, route intraperitoneal; details: in vivo; outline: as §3
Mus musculus [7] = assay: Anticonvulsant activity in mouse assessed as protection against subcutaneous pentylenetetrazole-induced seizures at 300 mg/kg, ip after 4 hrs; format: functional, organism-based; set-up: dose 300 mg/kg
Mus musculus [8] = assay: Anticonvulsant activity in mouse assessed as protection against electrically-induced seizure at 100 mg/kg, ip after 2 hrs by 6Hz psychomotor seizure test; format: functional, organism-based; set-up: dose 100 mg/kg
Outline: (§4)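 Mice pretreated by i.p. injection at 100 mg/kg, then challenged through corneal electrodes at 6 Hz, 32 mA for 3 s, which elicits a psychomotor seizure in 97% of animals. Four mice per time point. Score is N/F, the number of animals protected over the number tested. Testing run under the NINDS Anticonvulsant Screening Program.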

Mus musculus [9] = assay: Anticonvulsant activity in mouse assessed as protection against electrically-induced seizure at 100 mg/kg, ip after 1 hr by 6Hz psychomotor seizure test; format: functional, organism-based; set-up: dose 100 mg/kg; outline: as §4
Mus musculus [10] = assay: Anticonvulsant activity in mouse assessed as protection against subcutaneous pentylenetetrazole-induced seizures at 30 mg/kg, ip after 4 hrs; format: functional, organism-based; set-up: dose 30 mg/kg
Mus musculus [11] = assay: Anticonvulsant activity in mouse assessed as protection against maximal electroshock-induced seizures at 30 mg/kg, ip after 0.5 hrs; format: functional, organism-based; set-up: dose 30 mg/kg; outline: as §2
Mus musculus [12] = assay: Anticonvulsant activity in mouse assessed as protection against electrically-induced seizure at 100 mg/kg, ip after 0.5 hrs by 6Hz psychomotor seizure test; format: functional, organism-based; set-up: dose 100 mg/kg; outline: as §4
Mus musculus [13] = assay: Neurotoxicity in mouse assessed as minimum motor impairment at 100 mg/kg, ip after 4 hrs by rotarod test; format: toxicity, organism-based; set-up: dose 100 mg/kg, route intraperitoneal; details: in vivo; outline: as §3
Mus musculus [14] = assay: Anticonvulsant activity in mouse assessed as protection against subcutaneous pentylenetetrazole-induced seizures at 300 mg/kg, ip after 0.5 hrs; format: functional, organism-based; set-up: dose 300 mg/kg
[15] = Octanol-phosphate buffer partition coefficient, log P of the compound; format: physicochemical
Outline: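 Octanol and phosphate buffer partition run at room temperature (29 °C). After separation, the phases are membrane-filtered and drug in the aqueous phase is measured by UV. PC = (Ct − Ca)/Ca, where Ct is total drug concentration and Ca is aqueous-phase concentration.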

Mus musculus [16] = assay: Anticonvulsant activity in mouse assessed as protection against subcutaneous pentylenetetrazole-induced seizures at 30 mg/kg, ip after 0.5 hrs; format: functional, organism-based; set-up: dose 30 mg/kg
Mus musculus [17] = assay: Neurotoxicity in mouse assessed as electrically-induced clonic seizures at 100 mg/kg, ip after 2 hrs by rotarod test; format: toxicity, organism-based; set-up: dose 100 mg/kg, route intraperitoneal; details: in vivo; outline: as §1
Mus musculus [18] = assay: Anticonvulsant activity in mouse assessed as protection against electrically-induced seizure at 100 mg/kg, ip after 0.25 hrs by 6Hz psychomotor seizure test; format: functional, organism-based; set-up: dose 100 mg/kg; outline: as §4
Mus musculus [19] = assay: Neurotoxicity in mouse assessed as minimum motor impairment at 30 mg/kg, ip after 4 hrs by rotarod test; format: toxicity, organism-based; set-up: dose 30 mg/kg, route intraperitoneal; details: in vivo; outline: as §3
Mus musculus [20] = assay: Anticonvulsant activity in mouse assessed as protection against electrically-induced seizure at 100 mg/kg, ip after 4 hrs by 6Hz psychomotor seizure test; format: functional, organism-based; set-up: dose 100 mg/kg; outline: as §4
Mus musculus [21] = assay: Anticonvulsant activity in mouse assessed as protection against maximal electroshock-induced seizures at 300 mg/kg, ip after 0.5 hrs; format: functional, organism-based; set-up: dose 300 mg/kg; outline: as §2
Mus musculus [22] = assay: Neurotoxicity in mouse assessed as electrically-induced clonic seizures at 100 mg/kg, ip after 4 hrs by rotarod test; format: toxicity, organism-based; set-up: dose 100 mg/kg, route intraperitoneal; details: in vivo; outline: as §1
Mus musculus [23] = assay: Anticonvulsant activity in mouse assessed as protection against subcutaneous pentylenetetrazole-induced seizures at 100 mg/kg, ip after 4 hrs; format: functional, organism-based; set-up: dose 100 mg/kg
Mus musculus [24] = assay: Anticonvulsant activity in mouse assessed as protection against maximal electroshock-induced seizures at 100 mg/kg, ip after 4 hrs; format: functional, organism-based; set-up: dose 100 mg/kg; outline: as §2
Mus musculus [25] = assay: Neurotoxicity in mouse assessed as electrically-induced clonic seizures at 100 mg/kg, ip after 1 hr by rotarod test; format: toxicity, organism-based; set-up: dose 100 mg/kg, route intraperitoneal; details: in vivo; outline: as §1
Mus musculus [26] = assay: Neurotoxicity in mouse assessed as electrically-induced clonic seizures at 100 mg/kg, ip after 0.5 hrs by rotarod test; format: toxicity, organism-based; set-up: dose 100 mg/kg, route intraperitoneal; details: in vivo; outline: as §1
Mus musculus [27] = assay: Anticonvulsant activity in mouse assessed as protection against maximal electroshock-induced seizures at 100 mg/kg, ip after 0.5 hrs; format: functional, organism-based; set-up: dose 100 mg/kg; outline: as §2
Mus musculus [28] = assay: Neurotoxicity in mouse assessed as minimum motor impairment at 300 mg/kg, ip after 4 hrs by rotarod test; format: toxicity, organism-based; set-up: dose 300 mg/kg, route intraperitoneal; details: in vivo; outline: as §3
Mus musculus [29] = assay: Anticonvulsant activity in mouse assessed as protection against maximal electroshock-induced seizures at 300 mg/kg, ip after 4 hrs; format: functional, organism-based; set-up: dose 300 mg/kg; outline: as §2

Structure (SMILES)	Activity (Mus musculus [1])	Activity (Mus musculus [2])	Activity (Mus musculus [3])	Activity (Mus musculus [4])	Activity (Mus musculus [5])	Activity (Mus musculus [6])	Activity (Mus musculus [7])	Activity (Mus musculus [8])	Activity (Mus musculus [9])	Activity (Mus musculus [10])	Activity (Mus musculus [11])	Activity (Mus musculus [12])	Activity (Mus musculus [13])	Activity (Mus musculus [14])	logP [15]	Activity (Mus musculus [16])	Activity (Mus musculus [17])	Activity (Mus musculus [18])	Activity (Mus musculus [19])	Activity (Mus musculus [20])	further results
O=C(NC(=S)Nc1ccccc1)Nc1ccc2c(c1)C(=O)C(=O)N2Cc1ccccc1Cl	Non-toxic	inactive	Non-toxic	Non-toxic	inactive	Non-toxic	inactive	inactive	Active	inactive	inactive	Active	Non-toxic	Active	3.18	inactive	Non-toxic	Active	Non-toxic	inactive	Activity (Mus musculus [21]): Active; Activity (Mus musculus [22]): Non-toxic; Activity (Mus musculus [23]): inactive; Activity (Mus musculus [24]): Active; Activity (Mus musculus [25]): Non-toxic; Activity (Mus musculus [26]): Non-toxic; Activity (Mus musculus [27]): inactive; Activity (Mus musculus [28]): Non-toxic
COc1ccc(NC(=S)NC(=O)Nc2ccc3c(c2)C(=O)C(=O)N3Cc2ccccc2)cc1	Non-toxic	inactive	Non-toxic	Non-toxic	inactive	Non-toxic	inactive	inactive	inactive	inactive	inactive	Active	Non-toxic	Active	2.39	inactive	Non-toxic	Active	Non-toxic	inactive	Activity (Mus musculus [29]): Active; Activity (Mus musculus [21]): Active; Activity (Mus musculus [22]): Non-toxic; Activity (Mus musculus [23]): inactive; Activity (Mus musculus [24]): inactive; Activity (Mus musculus [25]): Non-toxic; Activity (Mus musculus [26]): Non-toxic; Activity (Mus musculus [27]): inactive; Activity (Mus musculus [28]): Non-toxic
